Published values of several laboratories.
Each line is one published result; the experiments were not run side by side.
Target: MAP/microtubule affinity-regulating kinase 3 (MARK3, Homo sapiens, UniProt P27448)

SMILES | effect on | method | concentration | remaining binding [%]
O=C(NCCCN1CCOCC1)c1ccc(Nc2nccc(-c3cc4ccccc4s3)n2)cc1 | binding | competition with immobilised ligand | 1 µM | 100
CN(CCCC(F)(F)F)c1nccc(-c2cnn3ncccc23)n1 | binding |  | 1 µM | 100
C[C@@H](c1ccc(-n2cnc3c(N)ncnc32)cc1)N1CCc2nn(C)c(Cc3ccccc3)c2C1=O | binding | competition with immobilised ligand | 0.1 µM | 93
O=C(NCCCN1CCOCC1)c1ccc(Nc2ncc(Cl)c(-c3ccc(Cl)s3)n2)cc1 | binding | competition with immobilised ligand | 1 µM | 100
COc1cc(-c2cn(C3CCc4ccccc4N(CC(F)(F)F)C3=O)nn2)ccc1-n1ccc(C)n1 (stereo not drawn) | cell-free assay | competition with immobilised ligand | 1 µM | 100
C[C@@H]1CN(c2ccc3ncc(-c4ccc5[nH]nc(C6CC6)c5c4)n3n2)C[C@H](C)O1 | binding | competition with immobilised ligand | 50 nM | 100
O=C(Nc1c[nH]nc1C(=O)NC1CCNCC1)c1cc(F)cc(F)c1 | binding | competition with immobilised ligand | 1 µM | 100
N[C@@H]1CCN(c2nccc(-c3cnn4ncccc34)n2)C1 | binding |  | 1 µM | 100
Nc1ncc2c(n1)-c1c([nH]c3ccc(C#CC4CC4)cc13)CCCC2 | binding | competition with immobilised ligand | 1 µM | 97
N#Cc1ccccc1CSc1nnc2c(n1)[nH]c1ccccc12 | binding | competition with immobilised ligand | 10 µM | 93
Cc1cnn2ncc(-c3ccnc(N(C)C)n3)c2c1 | binding |  | 1 µM | 82
CCN1CCN(Cc2ccc(C(=O)Nc3ccc(C)c(Oc4ccc5c(c4)CC(=O)N5)c3)cc2C(F)(F)F)CC1 | binding | competition with immobilised ligand | 1 µM | 100
O=C(Nc1cccnn1)N1CCC(=Cc2cccc(Oc3ccc(C(F)(F)F)cn3)c2)CC1 | cell-free assay | competition with immobilised ligand | 1 µM | 89
CN(c1nccc(-c2cnn3ncccc23)n1)C1CC1 | binding |  | 1 µM | 100
C[C@H](c1ccc(F)cc1)N(Cc1cccc(C(=O)O)c1)C(=O)c1cnc2ccccc2c1 | cell-free assay | competition with immobilised ligand | 1 µM | 100
O=C(c1ccc(Nc2ncc(Cl)c(-c3cc4ccccc4s3)n2)cc1)N1CCC(N2CCCC2)CC1 | binding | competition with immobilised ligand | 1 µM | 100
O=C(NCc1ncc(C(F)(F)F)cc1Cl)c1ccc2c(c1)C1(CCS(=O)(=O)CC1)[C@H](C1CC1)N2S(=O)(=O)c1ccc(F)cc1 | cell-free assay | competition with immobilised ligand | 1 µM | 89
C=CC(=O)N1CCC(C(=O)NCC(=O)N2CCN(c3nc(-c4cnc(N)nc4C(F)F)nc(N4CCOCC4)n3)CC2)CC1 | binding | competition with immobilised ligand | 1 µM | 65
Cc1c(C(=O)O)cc(-c2ccc(C3CCNCC3)cc2)c2ccc(-c3ccc(C(F)(F)F)cc3)cc12 | binding | competition with immobilised ligand | 1 µM | 100
COc1cnc(Nc2cccc(S(N)(=O)=O)c2)nc1N1CCN(c2ccccc2)CC1 | binding | competition with immobilised ligand | 1 µM | 100
O=C(Nc1ccc(Oc2ccc(F)cc2)cc1)N1CCc2ncccc2[C@H]1c1ccc(F)cc1 | cell-free assay | competition with immobilised ligand | 1 µM | 100
C[C@H]1CCN(c2nccc(-c3cnn4ncccc34)n2)C1 | binding |  | 1 µM | 92
CCc1ccccc1C(=O)Nc1n[nH]c2c(C)c(F)c(C3C(C#N)=C(C)N(C)C(C)=C3C#N)cc12 | cell-free assay | competition with immobilised ligand | 1 µM | 30
F[C@@H]1CCN(c2nccc(-c3cnn4ncccc34)n2)C1 | binding |  | 1 µM | 100
